From ChEMBL document CHEMBL3797173, “Synthesis, anticancer activity, and SAR analyses of compounds containing the 5:7-fused 4,6,8-triaminoimidazo[4,5-e][1,3]diazepine ring system” (Bioorg Med Chem, 2016)

What was measured:
A549 = assay: Anticancer activity against human A549 cells incubated for 72 hrs by WST1 assay; assay type: functional, cell-based
In short: (§1)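 Cells (0.5–1.7x10³ per well) seeded in RPMI + 10% FBS the day before dosing. Endpoint: WST-1 reagent added, 4 h further incubation at 37 °C, 5% CO₂, then absorbance read at 450–690 nm. IC50 derived from these readouts.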

[1] = Anticancer activity against human H460 cells incubated for 72 hrs by WST1 assay; assay type: functional, cell-based, NCI-H460; in short: as §1
MCF7 = assay: Anticancer activity against human MCF7 cells incubated for 72 hrs by WST1 assay; assay type: functional, cell-based; in short: as §1
[2] = Anticancer activity against human OVCAR3 cells incubated for 72 hrs by WST1 assay; assay type: functional, cell-based, OVCAR-3; in short: as §1
[3] = Anticancer activity against human PC3 cells incubated for 72 hrs by WST1 assay; assay type: functional, cell-based, PC-3; in short: as §1
MDA-MB-231 = assay: Anticancer activity against human MDA-MB-231 cells incubated for 72 hrs by WST1 assay; assay type: functional, cell-based; in short: as §1
[4] = Homo sapiens, A549, 72 h, read-out: IC50
[5] = Homo sapiens, NCI-H460, 72 h, read-out: IC50
[6] = Homo sapiens, MCF7, 72 h, read-out: IC50
[7] = Homo sapiens, OVCAR-3, 72 h, read-out: IC50
[8] = Homo sapiens, PC-3, 72 h, read-out: IC50
[9] = Homo sapiens, MDA-MB-231, 72 h, read-out: IC50

Row | Compound | IC50 (A549; [4]) [µM] | IC50 [1, 5] [µM] | IC50 (MCF7; [6]) [µM] | IC50 [2, 7] [µM] | IC50 [3, 8] [µM] | IC50 (MDA-MB-231; [9]) [µM] | IC50 ([2]; ovcar-3) | IC50 (MDA-MB-231; mda-mb-231) | IC50 (A549; a549) | IC50 ([1]; nci-h460) | IC50 (MCF7; mcf7) | IC50 ([3]; pc-3)
1 | CCCCCCCCCCCCCC/N=c1\nc(N)c2ncn(Cc3ccccc3)c2c(N)n1 | 4.25 | 6.75 | 4.1 | 5.5 | 4.2 | 5.85 | – | – | – | – | – | –
2 | CC/N=c1\nc(N)c2nc[nH]c2c(N)n1 | 38 | 22 | > 100 | – | > 100 | – | Not Active | Not Active | – | – | – | –
3 | CCCCCCCC/N=c1\nc(N)c2ncn(Cc3ccccc3)c2c(N)n1 | 3.83 | 7.45 | 4.55 | 4.98 | 5.93 | 4.75 | – | – | – | – | – | –
4 | CCCCCCCC/N=c1\nc(N)c2ncn(Cc3ccc(OC)cc3)c2c(N)n1 | 5.7 | 4.2 | 3.8 | 3.75 | 5.9 | 2.55 | – | – | – | – | – | –
5 | CCCCCCCCCCCCCCCCCC/N=c1\nc(N)c2ncn(Cc3ccccc3)c2c(N)n1 | 5.3 | 5.4 | 8.3 | 4.95 | 5.45 | 5.4 | – | – | – | – | – | –
6 | Nc1n/c(=N\CCCCc2ccccc2)nc(N)c2c1ncn2Cc1ccccc1 | 15.3 | 18.8 | 8.8 | 37.3 | > 75 | 16.6 | – | – | – | – | – | –
7 | CCCCCCCCCCCCCCCCCC/N=c1\nc(N)c2nc[nH]c2c(N)n1 | 1.85 | 1.75 | 3.53 | 3.1 | 2.61 | 1.43 | – | – | – | – | – | –
8 | CCCCCCCCCC/N=c1\nc(N)c2ncn(Cc3ccccc3)c2c(N)n1 | 1.8 | 3.2 | 1.4 | 3.95 | 5.15 | 2.05 | – | – | – | – | – | –
9 | CCCCCCCC/N=c1\nc(N)c2ncn(Cc3ccc(F)cc3)c2c(N)n1 | 5.9 | 4.7 | 3 | 4.3 | 3.8 | 3.6 | – | – | – | – | – | –
10 | Nc1n/c(=N\CCc2ccccc2)nc(N)c2c1ncn2Cc1ccccc1 | 20.4 | 36.6 | 10.4 | 31.7 | 13.1 | 17.9 | – | – | – | – | – | –
11 | CCCCCCCC/N=c1\nc(N)c2nc[nH]c2c(N)n1 | – | – | – | – | – | – | Not Active | Not Active | Not Active | Not Active | Not Active | Not Active
